Data on one molecule can be found in ChEMBL document CHEMBL4229344 (Eur J Med Chem, 2018).

The source made the active and inactive calls. No cut-off for these calls is given here.

Data set [1] deals with Receptor-interacting serine/threonine-protein kinase 2 (Homo sapiens) (UniProt O43353). Put plainly: Binding affinity to wild-type human partial length RIPK2 (M1 to K310 residues) expressed in bacterial expression system assessed as residual binding level at 1 uM by Kinomescan method relative to control.
Data set [2] addresses Serine/threonine-protein kinase tousled-like 2 (Homo sapiens) (UniProt Q86UE8). In words: Binding affinity to wild-type human partial length TLK2 (E424 to N749 residues) expressed in bacterial expression system assessed as residual binding level at 1 uM by Kinomescan method relative to control.
Data set [3] addresses Platelet-derived growth factor receptor alpha (Homo sapiens, UniProt P16234). Put plainly: Inhibition of PDGFRalpha in human EOL-1 cells assessed as decrease in STAT5 phosphorylation at Y694 residue up to 300 nM after 2 hrs by Western blot analysis. It is filed as cell-based. A general note: Immunoblotting shows a protein as a band on a membrane.
Data set [4] deals with 5'-AMP-activated protein kinase catalytic subunit alpha-1 (Homo sapiens) (UniProt Q13131). In words: Binding affinity to wild-type human partial length AMPK alpha1 (M1 to E306 residues) expressed in bacterial expression system assessed as residual binding level at 1 uM by Kinomescan method relative to control. A digest of the protocol:
(§1)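 Kinome-wide competition binding screen against a panel of 468 purified kinases/mutants, with the test compound at a single concentration of 1 μM. Read-out is the relative binding activity of each kinase in the presence of compound.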

Data set [5] has as its target Mitogen-activated protein kinase 15 (Homo sapiens) (UniProt Q8TD08). In words: Binding affinity to wild-type human partial length ERK8 (M1 to P437 residues) expressed in bacterial expression system assessed as residual binding level at 1 uM by Kinomescan method relative to control.
Data set [6] has as its target Mitogen-activated protein kinase 10 (Homo sapiens) (UniProt P53779). In words: Binding affinity to wild-type human partial length JNK3 (V28 to Q422 residues) expressed in mammalian expression system assessed as residual binding level at 1 uM by Kinomescan method relative to control. A digest of the protocol:
as §1

In data set [7] the target is Cyclin-dependent kinase 8 (Homo sapiens) (UniProt P49336). In words: Binding affinity to wild-type human partial length CDK8 (M1 to T360 residues) expressed in bacterial expression system assessed as residual binding level at 1 uM by Kinomescan method relative to control.
Chain of Cyclin-dependent kinase 8 (Homo sapiens) (P49336 whole entry, the tested form may be a part): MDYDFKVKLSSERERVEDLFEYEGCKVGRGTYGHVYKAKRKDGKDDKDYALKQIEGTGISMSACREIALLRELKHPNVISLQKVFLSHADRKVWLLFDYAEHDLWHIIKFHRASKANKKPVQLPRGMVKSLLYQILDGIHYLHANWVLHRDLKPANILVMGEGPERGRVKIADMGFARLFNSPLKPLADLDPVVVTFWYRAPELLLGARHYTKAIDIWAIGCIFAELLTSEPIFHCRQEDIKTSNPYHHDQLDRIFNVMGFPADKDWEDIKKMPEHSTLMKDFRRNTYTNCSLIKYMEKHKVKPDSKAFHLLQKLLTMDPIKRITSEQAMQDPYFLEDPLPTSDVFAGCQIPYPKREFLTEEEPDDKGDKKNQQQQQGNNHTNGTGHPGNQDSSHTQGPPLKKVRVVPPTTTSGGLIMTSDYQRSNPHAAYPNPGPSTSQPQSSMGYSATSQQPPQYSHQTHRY
The target in data set [8] is Dual specificity protein kinase CLK3 (Homo sapiens) (UniProt P49761). Put plainly: Binding affinity to wild-type human full length CLK3 (M1 to R490 residues) expressed in bacterial expression system assessed as residual binding level at 1 uM by Kinomescan method relative to control. A digest of the protocol:
(§2)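 KINOMEscan competition binding against 468 purified kinases/mutants, test compound at 1 µM; residual binding relative to control.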

Data set [9] addresses Ephrin type-A receptor 1 (Homo sapiens) (UniProt P21709). In words: Binding affinity to wild-type human partial length EPHA1 (V588 to I913 residues) expressed in bacterial expression system assessed as residual binding level at 1 uM by Kinomescan method relative to control.
Data set [10] concerns the target Serine/threonine-protein kinase TAO3 (Homo sapiens) (UniProt Q9H2K8). In words: Binding affinity to wild-type human partial length TAOK3 (M1 to T316 residues) expressed in mammalian expression system assessed as residual binding level at 1 uM by Kinomescan method relative to control.
Data set [11] addresses Calcium/calmodulin-dependent protein kinase type IV (Homo sapiens) (UniProt Q16566). Put plainly: Binding affinity to wild-type human partial length CAMK4 (A22 to A322 residues) expressed in bacterial expression system assessed as residual binding level at 1 uM by Kinomescan method relative to control.
Another data set concerns EOL1. In words: Cell cycle arrest in human EOL-1 cells assessed as accumulation at G0/G1 phase at 0.01 to 0.3 uM after 12 hrs by propidium iodide/RNase staining-based flow cytometric analysis. In kind it is functional. A digest of the protocol:
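Cells treated with compound or DMSO for the stated periods, fixed overnight in 70% cold ethanol at −20 °C, stained with PI/RNase buffer, then analysed by flow cytometry for cell-cycle distribution. For NCI-H1703 stimulation, PDGF AA was used at 100 ng/mL.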
A general note: A flow cytometer gives signals particle by particle.

The target in data set [12] is Myosin light chain kinase 2, skeletal/cardiac muscle (Homo sapiens) (UniProt Q9H1R3). Put plainly: Binding affinity to wild-type human partial length MYLK2 (D258 to K570 residues) expressed in bacterial expression system assessed as residual binding level at 1 uM by Kinomescan method relative to control.
The target of data set [13] is Receptor tyrosine-protein kinase erbB-3 (Homo sapiens) (UniProt P21860). Put plainly: Binding affinity to wild-type human partial length ERBB3 (G684 to A987 residues) expressed in mammalian expression system assessed as residual binding level at 1 uM by Kinomescan method relative to control.
For data set [14], the target named is Mitogen-activated protein kinase 9 (Homo sapiens) (UniProt P45984). Put plainly: Binding affinity to wild-type human full length JNK2 (M1 to Q382 residues) expressed in mammalian expression system assessed as residual binding level at 1 uM by Kinomescan method relative to control. A digest of the protocol:
as §2

A short description of data set [15]: AUC (0 to infinity) in Sprague-Dawley rat at 1 mg/kg, iv. In kind it is ADME, organism-based. On the set-up: dose 1 mg/kg, time infinity, route intravenous. The note with it: in vivo. A digest of the protocol:
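Male Sprague-Dawley rats (6–8 weeks) fasted overnight, dosed IV or orally; compound dissolved in 5% DMSO/40% PEG400/55% saline (dosing solution 1 mg/mL). Blood (~0.2 mL) from jugular vein into heparin; IV sampling 1 min–8 h, oral 5 min–24 h. Plasma separated by centrifugation at 2–8 °C, stored at −80 °C until analysis.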

For the next data set, the system named is Mus musculus. In words: Toxicity in NOD-SCID mouse engrafted with human EOL-1 cells assessed as change in body weight at 30 mg/kg/day, ip administered 3 weeks post cell inoculation. In kind it is organism-based. The following applies: in vivo, 504 h.
For data set [16], the system named is Proto-oncogene tyrosine-protein kinase receptor Ret (Homo sapiens), P07949 [M918T]. Put plainly: Binding affinity to human partial length RET M918T mutant (E713 to D1014 residues) expressed in bacterial expression system assessed as residual binding level at 1 uM by Kinomescan method relative to control. A digest of the protocol: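 Kinome-wide single-concentration binding screen (KINOMEscan) at 1 μM against a panel of 468 purified kinases and mutants. Read-out is relative binding of each kinase compared with control. Selectivity across the panel was summarised as an S(10) score.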
Chain of Proto-oncogene tyrosine-protein kinase receptor Ret (Homo sapiens), P07949 [M918T] (P07949 whole entry M918T, the tested form may be a part): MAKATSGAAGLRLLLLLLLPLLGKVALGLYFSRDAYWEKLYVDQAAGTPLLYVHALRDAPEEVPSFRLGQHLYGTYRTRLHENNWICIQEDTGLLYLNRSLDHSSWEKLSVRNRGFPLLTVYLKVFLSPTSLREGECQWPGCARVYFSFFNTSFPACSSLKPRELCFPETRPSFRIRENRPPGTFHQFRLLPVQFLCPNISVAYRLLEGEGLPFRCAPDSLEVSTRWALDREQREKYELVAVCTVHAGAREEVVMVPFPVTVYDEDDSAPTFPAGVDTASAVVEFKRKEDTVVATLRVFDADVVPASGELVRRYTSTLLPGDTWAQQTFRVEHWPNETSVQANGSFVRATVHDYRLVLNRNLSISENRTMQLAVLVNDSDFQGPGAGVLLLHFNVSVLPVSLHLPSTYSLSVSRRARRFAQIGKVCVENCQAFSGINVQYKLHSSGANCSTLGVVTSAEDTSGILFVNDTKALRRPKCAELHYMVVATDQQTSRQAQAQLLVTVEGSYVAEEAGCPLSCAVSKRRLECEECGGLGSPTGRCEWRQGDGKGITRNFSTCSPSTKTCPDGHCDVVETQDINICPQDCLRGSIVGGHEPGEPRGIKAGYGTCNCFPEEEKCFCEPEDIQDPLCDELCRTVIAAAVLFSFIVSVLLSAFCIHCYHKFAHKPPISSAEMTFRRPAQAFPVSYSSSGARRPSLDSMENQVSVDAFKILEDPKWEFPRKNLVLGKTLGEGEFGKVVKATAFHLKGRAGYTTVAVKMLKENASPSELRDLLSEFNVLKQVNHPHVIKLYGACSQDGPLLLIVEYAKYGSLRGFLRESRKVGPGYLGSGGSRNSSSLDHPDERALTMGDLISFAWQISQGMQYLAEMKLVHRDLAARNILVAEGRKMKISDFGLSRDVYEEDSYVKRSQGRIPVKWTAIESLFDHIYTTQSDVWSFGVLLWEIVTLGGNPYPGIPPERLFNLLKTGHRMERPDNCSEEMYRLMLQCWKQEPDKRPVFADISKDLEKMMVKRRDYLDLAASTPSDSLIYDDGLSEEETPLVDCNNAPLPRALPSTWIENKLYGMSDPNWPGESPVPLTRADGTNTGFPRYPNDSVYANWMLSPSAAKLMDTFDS

For data set [17], the target named is Calcium/calmodulin-dependent protein kinase type 1D (Homo sapiens) (UniProt Q8IU85). Put plainly: Binding affinity to wild-type human partial length CAMK1D (M1 to K299 residues) expressed in bacterial expression system assessed as residual binding level at 1 uM by Kinomescan method relative to control. A digest of the protocol:
as §1

Data set [18] has as its target Phosphatidylinositol 3-kinase C2 domain-containing subunit gamma (Homo sapiens) (UniProt O75747). Put plainly: Binding affinity to wild-type human partial length PIK3C2G (M1 to I1446 residues) expressed in mammalian expression system assessed as residual binding level at 1 uM by Kinomescan method relative to control.
The target of data set [19] is AP2-associated protein kinase 1 (Homo sapiens) (UniProt Q2M2I8). In words: Binding affinity to human wild-type AAK1 (G25 to L333 residues) expressed in bacterial expression system assessed as residual binding level at 1 uM by Kinomescan method relative to control. A digest of the protocol:
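Single-concentration (1 μM) competition-binding screen run by KINOMEscan against a panel of 468 purified kinases and mutants. The read-out is the relative binding activity of the test compound to each kinase.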

Chain of 5'-AMP-activated protein kinase catalytic subunit alpha-1 (Homo sapiens) (Q13131 whole entry, looked up, the tested form may be a part): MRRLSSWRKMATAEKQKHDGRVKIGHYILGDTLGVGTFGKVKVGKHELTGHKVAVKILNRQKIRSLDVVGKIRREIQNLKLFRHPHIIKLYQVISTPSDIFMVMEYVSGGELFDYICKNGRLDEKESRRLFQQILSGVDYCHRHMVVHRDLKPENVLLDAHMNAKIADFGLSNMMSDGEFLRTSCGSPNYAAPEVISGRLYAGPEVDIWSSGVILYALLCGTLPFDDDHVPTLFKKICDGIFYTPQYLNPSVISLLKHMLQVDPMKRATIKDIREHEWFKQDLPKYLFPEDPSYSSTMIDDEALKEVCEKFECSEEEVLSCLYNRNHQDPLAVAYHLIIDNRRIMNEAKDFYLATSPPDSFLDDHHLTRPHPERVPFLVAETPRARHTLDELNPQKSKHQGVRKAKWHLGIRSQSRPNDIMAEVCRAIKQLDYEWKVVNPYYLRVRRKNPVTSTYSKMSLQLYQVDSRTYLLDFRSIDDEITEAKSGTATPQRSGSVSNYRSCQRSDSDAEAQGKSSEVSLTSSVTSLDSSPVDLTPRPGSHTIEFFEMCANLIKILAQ
Chain of Serine/threonine-protein kinase TAO3 (Homo sapiens) (Q9H2K8 whole entry, the tested form may be a part): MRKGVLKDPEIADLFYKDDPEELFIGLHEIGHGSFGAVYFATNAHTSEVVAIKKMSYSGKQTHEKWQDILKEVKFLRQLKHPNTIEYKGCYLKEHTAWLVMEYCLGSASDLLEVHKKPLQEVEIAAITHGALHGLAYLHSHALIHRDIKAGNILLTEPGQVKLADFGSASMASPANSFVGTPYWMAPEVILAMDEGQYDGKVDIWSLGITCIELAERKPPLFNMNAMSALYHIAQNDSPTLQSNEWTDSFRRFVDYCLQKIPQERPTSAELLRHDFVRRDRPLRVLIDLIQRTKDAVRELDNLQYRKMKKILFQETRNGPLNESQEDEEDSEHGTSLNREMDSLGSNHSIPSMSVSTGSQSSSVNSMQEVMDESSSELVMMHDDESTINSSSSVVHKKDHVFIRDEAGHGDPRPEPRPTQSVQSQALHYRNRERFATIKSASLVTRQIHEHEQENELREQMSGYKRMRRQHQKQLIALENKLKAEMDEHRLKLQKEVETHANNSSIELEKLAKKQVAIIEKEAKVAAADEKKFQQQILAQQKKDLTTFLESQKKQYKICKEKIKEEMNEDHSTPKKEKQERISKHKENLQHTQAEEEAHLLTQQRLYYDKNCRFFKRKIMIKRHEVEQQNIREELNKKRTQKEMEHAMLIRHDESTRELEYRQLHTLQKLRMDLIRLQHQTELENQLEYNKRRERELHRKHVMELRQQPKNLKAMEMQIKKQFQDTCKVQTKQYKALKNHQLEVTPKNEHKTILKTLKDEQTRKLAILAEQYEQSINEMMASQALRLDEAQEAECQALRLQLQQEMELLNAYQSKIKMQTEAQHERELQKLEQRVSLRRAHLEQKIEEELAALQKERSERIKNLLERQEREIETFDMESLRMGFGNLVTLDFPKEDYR
Chain of Mitogen-activated protein kinase 9 (Homo sapiens) (P45984 whole entry, looked up, the tested form may be a part): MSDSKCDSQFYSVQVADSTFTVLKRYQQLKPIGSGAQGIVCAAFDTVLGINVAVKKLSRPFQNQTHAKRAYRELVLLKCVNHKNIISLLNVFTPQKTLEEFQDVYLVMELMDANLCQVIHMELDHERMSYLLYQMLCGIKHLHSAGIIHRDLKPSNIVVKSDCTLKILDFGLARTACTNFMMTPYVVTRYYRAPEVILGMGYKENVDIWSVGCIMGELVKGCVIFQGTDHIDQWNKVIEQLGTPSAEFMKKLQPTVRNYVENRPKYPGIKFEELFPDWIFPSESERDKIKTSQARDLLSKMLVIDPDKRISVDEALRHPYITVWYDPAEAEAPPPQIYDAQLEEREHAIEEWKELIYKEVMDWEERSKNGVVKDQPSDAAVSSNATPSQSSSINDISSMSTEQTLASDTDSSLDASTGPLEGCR
Chain of Platelet-derived growth factor receptor alpha (P16234 whole entry, the tested form may be a part): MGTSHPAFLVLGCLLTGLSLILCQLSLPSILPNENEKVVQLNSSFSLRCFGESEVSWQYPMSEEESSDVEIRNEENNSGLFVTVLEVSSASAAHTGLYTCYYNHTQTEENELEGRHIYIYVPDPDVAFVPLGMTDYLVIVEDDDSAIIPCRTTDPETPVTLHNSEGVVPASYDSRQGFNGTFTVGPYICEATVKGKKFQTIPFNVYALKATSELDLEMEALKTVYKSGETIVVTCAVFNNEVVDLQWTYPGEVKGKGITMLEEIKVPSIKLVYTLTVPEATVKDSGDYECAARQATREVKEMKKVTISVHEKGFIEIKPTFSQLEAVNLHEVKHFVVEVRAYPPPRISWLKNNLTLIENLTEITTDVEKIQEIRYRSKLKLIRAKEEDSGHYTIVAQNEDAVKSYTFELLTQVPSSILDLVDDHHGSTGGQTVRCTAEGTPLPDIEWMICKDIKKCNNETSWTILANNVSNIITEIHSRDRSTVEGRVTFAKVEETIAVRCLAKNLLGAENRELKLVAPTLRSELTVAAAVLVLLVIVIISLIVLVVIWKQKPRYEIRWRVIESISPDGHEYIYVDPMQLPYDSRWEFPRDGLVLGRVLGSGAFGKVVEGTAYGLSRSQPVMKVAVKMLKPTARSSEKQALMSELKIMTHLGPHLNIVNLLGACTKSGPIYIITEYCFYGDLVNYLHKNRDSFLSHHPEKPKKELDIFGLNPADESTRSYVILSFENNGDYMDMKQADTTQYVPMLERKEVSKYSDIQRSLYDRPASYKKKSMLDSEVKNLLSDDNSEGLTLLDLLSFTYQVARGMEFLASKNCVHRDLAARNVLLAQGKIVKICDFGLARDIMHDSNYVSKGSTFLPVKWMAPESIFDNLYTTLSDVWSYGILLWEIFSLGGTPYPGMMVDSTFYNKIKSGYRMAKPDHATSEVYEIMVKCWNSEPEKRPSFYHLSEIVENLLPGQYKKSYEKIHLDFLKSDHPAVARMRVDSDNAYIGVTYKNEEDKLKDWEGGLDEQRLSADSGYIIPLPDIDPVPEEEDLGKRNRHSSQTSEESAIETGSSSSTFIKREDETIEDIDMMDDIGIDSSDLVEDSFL
Chain of Calcium/calmodulin-dependent protein kinase type 1D (Homo sapiens) (Q8IU85 whole entry, looked up, the tested form may be a part): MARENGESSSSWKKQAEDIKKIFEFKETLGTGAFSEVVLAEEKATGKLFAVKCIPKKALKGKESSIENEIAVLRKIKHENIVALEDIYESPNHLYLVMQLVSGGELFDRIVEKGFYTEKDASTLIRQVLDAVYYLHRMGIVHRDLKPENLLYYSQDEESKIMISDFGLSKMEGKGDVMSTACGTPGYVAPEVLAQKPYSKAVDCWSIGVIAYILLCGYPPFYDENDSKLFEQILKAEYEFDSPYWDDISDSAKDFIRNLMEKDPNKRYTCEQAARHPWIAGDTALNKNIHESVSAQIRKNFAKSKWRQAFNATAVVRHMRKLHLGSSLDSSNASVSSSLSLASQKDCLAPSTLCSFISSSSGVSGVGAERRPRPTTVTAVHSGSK

By AUC(0-inf) is commonly meant the area under the concentration-time curve extrapolated to infinity. In the case of `Cc1ccc(NC(=O)c2ccc(CN(CCN(C)C)C(=O)c3cccnc3)cc2)cc1Nc1nccc(-c2cccnc2)n1`, the Activity in data set [1] is 93%; in data set [2] it was 95%; in [4], 92%; in data set [5], 71%; in data set [6] it was 48%; in data set [7], 90%. In addition, the Activity in data set [8] came to 94%; in data set [9] it was 100%; in data set [10], 100%; in data set [11], 98%; in data set [12], 100%; in data set [13] it was 95%. The Activity in data set [14] was 91%; with Mus musculus, “Non-Toxic”; in [16] it was 85%; in data set [17], 84%; in data set [18], 100%; in data set [19], 100%. Moreover, the inhibition result in data set [3] is “Active”. The outcome in the data set with EOL1 was Active. This molecule had an area under the curve AUC(0-inf) in data set [15] of 541 ng·h/mL.
